According to ChEMBL document CHEMBL4406880, “Design, synthesis, and bioactivity of dihydropyrimidine derivatives as kinesin spindle protein inhibitors” (Bioorg Med Chem, 2019):

Columns and labels:
Type in all cases: functional
LOX IMVI = test: Growth inhibition of human LOXIMVI cells assessed as growth percentage at 10 uM incubated for 48 hrs by sulforhodamine B assay relative to control; settings: read-out: Activity
Procedure, shortened: (§1)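 NCI-60 one-dose screen. Cells in RPMI 1640 with 5% FBS and 2 mM L-glutamine, seeded at 5,000–40,000 cells/well according to doubling time, and preincubated overnight at 37 °C, 5% CO2. A time-zero plate was TCA-fixed at drug addition. Compound from DMSO stock, final 10 µM, 48 h; DMSO vehicle controls. Fixation with TCA, 10% final (16% for suspension cells). SRB stain, Tris solubilization, A515. Result given as % growth versus untreated cells.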

SK-MEL-28 = test: Growth inhibition of human SK-MEL-28 cells assessed as growth percentage at 10 uM incubated for 48 hrs by sulforhodamine B assay relative to control; settings: SK-MEL-28, 48 h, read-out: Activity
Procedure, shortened: (§2)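 NCI-60 single-dose screen. Cells were grown in RPMI 1640 with 5% FBS and 2 mM L-glutamine and plated at 5,000–40,000 cells/well. After an overnight preincubation at 37 °C in 5% CO2, compound was added at a final 10 µM from a DMSO stock, with DMSO/PBS controls. After 48 h, cells were TCA-fixed and stained with 0.4% SRB, and absorbance was read at 515 nm. Growth is given as a percentage of untreated control.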

K562 = test: Growth inhibition of human K562 cells assessed as growth percentage at 10 uM incubated for 48 hrs by sulforhodamine B assay relative to control; settings: K562, 48 h, read-out: Activity; procedure, shortened: as §1
SF-295 = test: Growth inhibition of human SF295 cells assessed as growth percentage at 10 uM incubated for 48 hrs by sulforhodamine B assay relative to control; settings: SF-295, 48 h, read-out: Activity; procedure, shortened: as §2
RXF 393 = test: Growth inhibition of human RXF393 cells assessed as growth percentage at 10 uM incubated for 48 hrs by sulforhodamine B assay relative to control; settings: RXF 393, 48 h, read-out: Activity; procedure, shortened: as §2
DU-145 = test: Growth inhibition of human DU145 cells assessed as growth percentage at 10 uM incubated for 48 hrs by sulforhodamine B assay relative to control; settings: DU-145, 48 h, read-out: Activity
Procedure, shortened: (§3)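 NCI-60 one-dose screen: cells in RPMI 1640 with 5% FBS and 2 mM L-glutamine, plated at 5,000–40,000 cells/well and preincubated 24 h at 37 °C, 5% CO2. Compound is added from a DMSO stock to a final 10 µM and incubated 48 h. Cells are TCA-fixed and stained with sulforhodamine B, read at 515 nm. Output is % growth versus untreated control, with a time-zero plate.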

A549 = test: Growth inhibition of human A549/ATCC cells assessed as growth percentage at 10 uM incubated for 48 hrs by sulforhodamine B assay relative to control; settings: A549, 48 h, read-out: Activity; procedure, shortened: as §3
MDA-MB-231 = test: Growth inhibition of human MDA-MB-231 cells assessed as growth percentage at 10 uM incubated for 48 hrs by sulforhodamine B assay relative to control; settings: MDA-MB-231, 48 h, read-out: Activity; procedure, shortened: as §1
SW-620 = test: Growth inhibition of human SW620 cells assessed as growth percentage at 10 uM incubated for 48 hrs by sulforhodamine B assay relative to control; settings: SW-620, 48 h, read-out: Activity; procedure, shortened: as §2
KM12 = test: Growth inhibition of human KM12 cells assessed as growth percentage at 10 uM incubated for 48 hrs by sulforhodamine B assay relative to control; settings: KM12, 48 h, read-out: Activity; procedure, shortened: as §1
HT-29 = test: Growth inhibition of human HT-29 cells assessed as growth percentage at 10 uM incubated for 48 hrs by sulforhodamine B assay relative to control; settings: HT-29, 48 h, read-out: Activity; procedure, shortened: as §1
U-251 = test: Growth inhibition of human U251 cells assessed as growth percentage at 10 uM incubated for 48 hrs by sulforhodamine B assay relative to control; settings: U-251, 48 h, read-out: Activity; procedure, shortened: as §2
OVCAR-8 = test: Growth inhibition of human OVCAR8 cells assessed as growth percentage at 10 uM incubated for 48 hrs by sulforhodamine B assay relative to control; settings: OVCAR-8, 48 h, read-out: Activity; procedure, shortened: as §2
UACC-257 = test: Growth inhibition of human UACC257 cells assessed as growth percentage at 10 uM incubated for 48 hrs by sulforhodamine B assay relative to control; settings: UACC-257, 48 h, read-out: Activity; procedure, shortened: as §2
UACC-62 = test: Growth inhibition of human UACC62 cells assessed as growth percentage at 10 uM incubated for 48 hrs by sulforhodamine B assay relative to control; settings: UACC-62, 48 h, read-out: Activity; procedure, shortened: as §2
COLO 205 = test: Growth inhibition of human COLO205 cells assessed as growth percentage at 10 uM incubated for 48 hrs by sulforhodamine B assay relative to control; settings: COLO 205, 48 h, read-out: Activity; procedure, shortened: as §3
SN12C = test: Growth inhibition of human SN12C cells assessed as growth percentage at 10 uM incubated for 48 hrs by sulforhodamine B assay relative to control; settings: read-out: Activity; procedure, shortened: as §2
HCT-15 = test: Growth inhibition of human HCT15 cells assessed as growth percentage at 10 uM incubated for 48 hrs by sulforhodamine B assay relative to control; settings: HCT-15, 48 h, read-out: Activity; procedure, shortened: as §3
HCC 2998 = test: Growth inhibition of human HCC2998 cells assessed as growth percentage at 10 uM incubated for 48 hrs by sulforhodamine B assay relative to control; settings: HCC 2998, 48 h, read-out: Activity; procedure, shortened: as §3
NCI/ADR-RES = test: Growth inhibition of human NCI/ADR-RES cells assessed as growth percentage at 10 uM incubated for 48 hrs by sulforhodamine B assay relative to control; settings: read-out: Activity; procedure, shortened: as §1
HCT-116 = test: Growth inhibition of human HCT116 cells assessed as growth percentage at 10 uM incubated for 48 hrs by sulforhodamine B assay relative to control; settings: HCT-116, 48 h, read-out: Activity; procedure, shortened: as §3
SK-MEL-5 = test: Growth inhibition of human SK-MEL-5 cells assessed as growth percentage at 10 uM incubated for 48 hrs by sulforhodamine B assay relative to control; settings: SK-MEL-5, 48 h, read-out: Activity; procedure, shortened: as §2
HL-60(TB) = test: Growth inhibition of human HL-60(TB) cells assessed as growth percentage at 10 uM incubated for 48 hrs by sulforhodamine B assay relative to control; settings: HL-60, 48 h, read-out: Activity
Procedure, shortened: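 NCI-60 single-dose screen. Cells in RPMI 1640 with 5% FBS and 2 mM L-glutamine are plated at 5,000–40,000 cells/well and preincubated overnight at 37 °C, 5% CO2. Compound is added from a DMSO stock at 10 µM final for 48 h. Cells are TCA-fixed (suspension cells 16% final) and stained with SRB. Absorbance is read at 515 nm, and percentage growth is calculated against untreated controls with a time-zero plate.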

OVCAR-3 = test: Growth inhibition of human OVCAR3 cells assessed as growth percentage at 10 uM incubated for 48 hrs by sulforhodamine B assay relative to control; settings: OVCAR-3, 48 h, read-out: Activity; procedure, shortened: as §1

SMILES	growth at 10 µM (LOX IMVI) [%]	growth at 10 µM (SK-MEL-28) [%]	growth at 10 µM (K562) [%]	growth at 10 µM (SF-295) [%]	growth at 10 µM (RXF 393) [%]	growth at 10 µM (DU-145) [%]	growth at 10 µM (A549) [%]	growth at 10 µM (MDA-MB-231) [%]	growth at 10 µM (SW-620) [%]	growth at 10 µM (KM12) [%]	growth at 10 µM (HT-29) [%]	growth at 10 µM (U-251) [%]	growth at 10 µM (OVCAR-8) [%]	growth at 10 µM (UACC-257) [%]	growth at 10 µM (UACC-62) [%]	growth at 10 µM (COLO 205) [%]	growth at 10 µM (SN12C) [%]	growth at 10 µM (HCT-15) [%]	growth at 10 µM (HCC 2998) [%]	growth at 10 µM (NCI/ADR-RES) [%]	other results
CC1=C(C(=O)OCc2ccccc2)C(c2ccc3c(c2)OCO3)n2c(nc3ccccc32)N1 (racemic)	34.6 to 38	52 to 61.8	13.8 to 25	8 to 20.4	30 to 53.2	49 to 53.5	34 to 47.1	64 to 68.6	17.6 to 19	15 to 17.3	7 to 14.4	31 to 36.3	39 to 46.7	34 to 60.4	22 to 46.2	37.2 to 43	47.6 to 51	23 to 30.4	50 to 56.4	20 to 23.2	growth at 10 µM (HCT-116): 18.8 to 25%; growth at 10 µM (SK-MEL-5): 25.5 to 28%
CC(=O)N1C(=S)NC(C)=C(C(=O)OCc2ccccc2)C1c1ccc2c(c1)OCO2 (racemic)	74.1	102	55.4	96.4	101	95	95.6	84.5	65.3	71.1	52.2	58.2	80.3	77.7	75.3	91.8	54.5	83.8	110	95.3	growth at 10 µM (HL-60(TB)): 33.6%; growth at 10 µM (OVCAR-3): 104%; growth at 10 µM (HCT-116): 41.4%; growth at 10 µM (SK-MEL-5): 91.2%
O=C1C2=C(NC(=S)NC2c2ccc3c(c2)OCO3)c2ccccc21 (racemic)	99.2	123	103	102	107	112	107	104	95.2	109	108	97.8	102	102	99.7	113	95.8	105	106	103	growth at 10 µM (HL-60(TB)): 99.7%; growth at 10 µM (OVCAR-3): 113%; growth at 10 µM (HCT-116): 110%; growth at 10 µM (SK-MEL-5): 101%
COCCOC(=O)C1=C(C)NC(=O)NC1c1ccc2c(c1)OCO2 (racemic)	98.6	112	97.4	98.5	94.6	108	101	98.8	97	102	102	98.3	99.3	103	96	102	102	101	101	104	growth at 10 µM (HL-60(TB)): 99.7%; growth at 10 µM (OVCAR-3): 110%; growth at 10 µM (HCT-116): 107%; growth at 10 µM (SK-MEL-5): 100%
CC(=O)N1C(=S)NC(C)=C(C(=O)OCC(C)C)C1c1ccc2c(c1)OCO2 (racemic)	97.5	105	78.2	101	106	99.6	95.9	88.7	97.3	93.8	104	87.5	95.9	99.5	85.7	101	94.8	93.3	110	97	growth at 10 µM (HL-60(TB)): 98.5%; growth at 10 µM (OVCAR-3): 96.8%; growth at 10 µM (HCT-116): 93.5%; growth at 10 µM (SK-MEL-5): 100%
